UPR CHOP act: apoptotic UPR (CHOP) activation; CHO-CHOP luciferase reporter, luminescence; percent of tunicamycin response over DMSO baseline; 0.34% of 330,000 active; activation, % at 10 µM;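 active = at 10 µM dose, activation of 40% or more, normalized to positive control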;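 note: 100% = tunicamycin at 10 µg/mL and 0% = DMSO alone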
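System: CHO-CHOP luciferase reporter cell line | Buffer or medium: F12 medium containing 10% fetal bovine serum | Doses: One dose, 10 µM in 0.5% DMSO | Times: 6 h compound exposure at 37 °C after overnight seeding | Signal: Luciferase luminescence | Read-out: % activation vs tunicamycin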
Exocytosis inh: blocks lytic granule exocytosis | TALL-104 LAMP-1 surface exposure, flow cytometry; cells stimulated with thapsigargin and PMA | inhibition, % at 10 µM | 0.66% of 360,000 active;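 active = inhibition above about 55%, limit read from the data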
ABHD5 PLIN5 PPI: inhibitors of human ABHD5-perilipin-5 interaction. Q00G26+Q8WTS1. Split G. princeps luciferase complementation, luminescence, 4 h. inhibition, % at 4 µM. 0.78% of 360,000 active;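 active = inhibition above the mean inhibition across every tested compound plus 3 SD, cut at about 22% in these data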;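 note: 0% = DMSO only wells and the 100% control is not disclosed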
XBP1 UPR activ: adaptive UPR (XBP1) activation; CHO-XBP1 luciferase reporter, IRE1-XBP1 UPR activation, luminescence; percent of tunicamycin response, DMSO as zero; activation, % at 20 µM; 0.33% of 330,000 active; AID 463104;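 active = versus positive control, 20 µM dose yields 30% or more activation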;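 note: 100% = tunicamycin at 10 µg/mL and 0% = DMSO only wells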
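Test system: CHO-XBP1 luciferase reporter cells | Buffer or medium: Serum-containing F12 medium, 10% FBS | Schedule: 6 h compound exposure at 37 °C, 5% CO2 | Detection: Steady-Glo luciferase glow luminescence, 10 min after reagent addition | Read-out basis: Activation, % of tunicamycin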
Mdm2-MdmX inh: disrupts the human Mdm2-MdmX interaction. O15151+Q00987. SaOS-2 split-luciferase Mdm2/MdmX complementation, luminescence. inhibition, % at 8 µM. 3% of 330,000 active;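 active = inhibition of at least 50% at 8 µM in the primary screen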
Target sequence (O15151 whole entry, looked up): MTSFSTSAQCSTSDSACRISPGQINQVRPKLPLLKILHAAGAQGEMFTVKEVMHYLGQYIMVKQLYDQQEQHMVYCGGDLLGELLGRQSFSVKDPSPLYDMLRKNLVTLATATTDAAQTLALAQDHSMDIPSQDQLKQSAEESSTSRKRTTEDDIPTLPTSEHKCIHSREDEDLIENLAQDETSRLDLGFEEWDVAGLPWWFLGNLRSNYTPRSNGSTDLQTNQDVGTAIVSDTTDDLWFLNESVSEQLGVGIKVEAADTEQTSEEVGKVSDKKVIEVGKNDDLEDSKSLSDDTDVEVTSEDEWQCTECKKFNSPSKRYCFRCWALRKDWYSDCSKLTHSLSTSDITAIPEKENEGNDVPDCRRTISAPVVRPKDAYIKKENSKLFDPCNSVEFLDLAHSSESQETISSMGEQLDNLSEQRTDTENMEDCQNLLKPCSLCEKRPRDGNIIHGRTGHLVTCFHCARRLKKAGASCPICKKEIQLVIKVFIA
Target sequence (Q00987 whole entry, looked up): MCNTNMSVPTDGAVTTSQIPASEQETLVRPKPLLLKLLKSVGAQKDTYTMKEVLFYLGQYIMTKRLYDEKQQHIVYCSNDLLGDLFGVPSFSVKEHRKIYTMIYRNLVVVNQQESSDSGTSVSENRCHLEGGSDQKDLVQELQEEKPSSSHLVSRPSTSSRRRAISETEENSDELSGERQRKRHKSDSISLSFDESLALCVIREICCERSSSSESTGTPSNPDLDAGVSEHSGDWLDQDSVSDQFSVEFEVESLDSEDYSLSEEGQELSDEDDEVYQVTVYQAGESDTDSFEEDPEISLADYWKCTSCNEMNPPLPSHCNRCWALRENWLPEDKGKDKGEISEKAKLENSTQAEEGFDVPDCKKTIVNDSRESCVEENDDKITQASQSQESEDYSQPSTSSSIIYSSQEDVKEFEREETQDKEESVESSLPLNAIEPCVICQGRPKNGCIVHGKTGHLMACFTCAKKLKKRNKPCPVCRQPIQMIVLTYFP
Mdm2-MdmX conf: confirmation of human Mdm2/MdmX interaction inhibitors | shares compounds with Mdm2-MdmX inh | Mdm2-MdmX binding, luminescent assay | inhibition, % at 8 µM | 55% of 10,000 active | AID 489028; in the data active = inhibition above about 40%
Full FLuc ctr: inhibits full-length luciferase, flagging false Mdm2/MdmX hits | shares compounds with Mdm2-MdmX inh | SaOS-2 full-length luciferase counterscreen, luminescence | inhibition, % at 8 µM | 77% of 6,200 active | AID 504607;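 active = mean inhibition at 8 µM reaching about 37%, which flags the compound as non-specific, limit read from the data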;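 note: p53-null SaOS-2 cells with luciferase driven by a doxycycline-inducible promoter; compound on cells about two nights before reading with doxycycline added after day one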
* hit, by the source's call; · = not tested or not shown. A selection: hits, their analogues and other compounds. The true share with any hit is near 4%.

SMILES	UPR CHOP act	Exocytosis inh	ABHD5 PLIN5 PPI	XBP1 UPR activ	Mdm2-MdmX inh	Mdm2-MdmX conf	Full FLuc ctr
COc1ccc(C2CC(=O)c3cnc(NC(=O)c4ccccc4)nc3C2)c(OC)c1 (stereo not given)	1	6	-3	0	58*	41*	71*
CCCc1c(NC(=O)Nc2ccc(F)cc2)cnn1-c1ccccc1	1	4	-3	-3	89*	61*	29
CCCCn1c(N)c(-c2nc3ccccc3o2)c2c([N+](=O)[O-])nn(C)c(=O)c21	-1	0	-4	-3	-11	·	·
CCCN1C(=O)COc2ccc(C(=O)c3ccccc3C(=O)O)cc21	0	-1	2	-1	5	·	·
COC(=O)c1c(NC(=O)CSc2ncnc3c2cnn3-c2ccccc2Cl)sc2c1CCCC2	-3	7	1	-2	53*	13	·
Cc1ccc(Cl)cc1NC(=O)c1cnn2c1NC(c1ccco1)CC2C(F)(F)F (stereo not given)	-2	2	6	0	9	·	·
CC(C)C[C@H]1CN([C@@H](Cc2ccc(O)cc2)CN2CCC[C@@H]2CN2C(=S)NC[C@@H]2Cc2ccccc2)C(=S)N1CCc1ccccc1	·	20	18	·	·	·	·
COc1cc(OC)c(C(=O)O/N=C(\N)c2ccccn2)cc1OC	2	-9	5	6	46	·	·
O=C(Nc1ccc(Cl)cc1)Nc1cc([N+](=O)[O-])ccc1F	2	0	-5	5	49	·	·
Oc1ccc(CNc2ccc(F)cc2)c2cccnc12	12	30	0	13	85*	80*	36
COc1ccc(NC(=O)CN2CCN(C(=O)C3CCCO3)CC2)c(OC)c1 (stereo not given)	0	5	3	-4	-21	·	·
COc1ccc(C(=O)O/N=C(\N)c2cccc(C)c2)cc1OC	2	-4	-1	4	96*	50*	137*
Cc1ccc(-c2[nH]c3ccccc3c2C(C[N+](=O)[O-])c2ccco2)cc1 (stereo not given)	-5	-1	9	-1	63*	23	·
COc1ccc(NS(=O)(=O)c2cc(OC)ccc2OC)cc1	0	-2	6	-4	-1	·	·
COc1cccc(/C=C2\SC(=S)N(CCCC(=O)N(CCO)c3ccccc3)C2=O)c1	-3	0	8	-4	99*	60*	16
CC1(c2ccccc2)NC(=O)N(Cc2ccc([N+](=O)[O-])cc2)C1=O (stereo not given)	2	-2	0	0	3	·	·
O=C(CNC(=O)c1cccc(S(=O)(=O)N2CCc3ccccc32)c1)Nc1ccc(F)c(F)c1F	0	-3	-7	-5	81*	84*	62*
Cc1cccc2sc(NNC(=O)c3ccc(S(=O)(=O)N4CC(C)CC(C)C4)cc3)nc12 (stereo not given)	-1	3	38*	7	88*	87*	55*
COc1cc2c(cc1OC)C(C1C(=O)CCCC1=O)N(C(=O)CCl)CC2 (stereo not given)	-1	3	15	-3	10	·	·
Cc1ccc(C(C)C)c(OCc2nn(CC(=O)c3ccc(Cl)cc3)c3[n+]2CCCCC3)c1	1	4	20	10	97*	74*	25
COc1ccc(OC)c(Nc2nc(-c3c(C)nc4ncccn34)cs2)c1	-1	52	-13	14	76*	34	85*
Cc1cc(C)nc(N/N=C/c2ccccc2Cl)n1	5	-4	-1	4	-36	·	·
CCN(CC)S(=O)(=O)c1cc(C(=O)OC(C)C(=O)NCc2ccco2)ccc1C (stereo not given)	-2	-5	-8	-2	-12	·	·
O=C(CNC(=O)c1ccco1)N=Nc1c(O)n(CCc2ccccc2)c2ccccc12	0	2	7	12	62*	56*	106*
O=Cc1ccccc1Oc1ccccc1	-2	14	-5	-2	14	·	·
SMILES	UPR CHOP act	Exocytosis inh	ABHD5 PLIN5 PPI	XBP1 UPR activ	Mdm2-MdmX inh	Mdm2-MdmX conf	Full FLuc ctr
COc1cc(NS(=O)(=O)c2ccc(NC(C)=O)cc2)nc(OC)n1	2	5	-5	-3	18	·	·
O=c1cc(-c2ccccc2Cl)oc2ccc([N+](=O)[O-])c(O)c12	-2	-17	-6	4	15	·	·
Cc1ccc(/C(N)=N/OC(=O)c2ccc3c(c2)OCO3)cc1	7	5	-2	0	36	·	·
N#Cc1ccc(OCC(=O)NCCCn2ccnc2)cc1	-2	1	-3	-3	13	·	·
COc1ccc(OCCSCc2nnc(NC(=O)Nc3ccc(Cl)cc3)s2)cc1	2	3	-6	-1	63*	3	·
Cc1cc(NC(=O)Cn2c(=O)c3c(ncn3CC(C)C)n(Cc3ccccc3)c2=O)no1	0	0	-1	2	9	·	·
O=C1C2C3C=CC(CO)(O3)C2C(=O)N1c1ccc(-c2ccccc2)cc1 (stereo not given)	8	·	·	0	37	·	·
O=C(Cn1nc(-c2ccccc2)ccc1=O)Nc1ccc(NC(=O)c2ccccn2)cc1	22	-1	-1	28	83*	19	·
CN1CCN(c2ccc(C(=O)c3ccc(F)cc3)cc2)CC1	-1	-1	2	-4	-92	·	·
C[C@@H]1C[C@@H]2OC(=O)[C@]3(C)[C@H]2[C@@H](OC3(C)O)[C@]2(C)C(=O)C=C[C@H]12 (stereo not given in full)	3	-6	7	1	-30	·	·
N=c1c(S(=O)(=O)c2ccc(Cl)cc2)cc2c(=O)n3ccccc3nc2n1CCc1ccccc1	2	-2	-3	1	63*	37	25
O=C(NCc1ccco1)c1ccc(CS(=O)(=O)Cc2ccc(Cl)cc2)o1	-2	-2	9	-2	-39	·	·
Cc1nn(-c2ccccc2)c(C)c1/C=N/NC(=O)c1cc(C23CC4CC(CC(C4)C2)C3)[nH]n1	8	5	1	18	63*	30	·
COc1cc(OC)c(C(=O)O/N=C(\N)c2ccccc2)cc1OC	3	-8	2	4	57*	4	·
COc1ccc(C(=O)NC2CCN(Cc3ccccc3)C2)cc1S(=O)(=O)N1CCOCC1 (stereo not given)	-1	-1	1	-1	-6	·	·
O=C(Nc1nc(-c2ccccc2)cs1)c1ccc2c(c1)S(=O)(=O)c1ccccc1C2=O	1	2	-5	0	74*	4	·
CCc1nnc(NC(=O)CSc2nc(-c3ccccc3)c(-c3ccccc3)o2)s1	-1	-1	-2	1	55*	42*	92*
O=C(c1ccco1)N1c2ccccc2Sc2ccccc21	2	1	0	-2	41	·	·
Cc1ccccc1Cn1c(=O)n(-c2ccccc2)c(=O)c2ccc(C(=O)NCc3ccco3)cc21	1	4	-3	-1	68*	22	·

Screening data as filed in PubChem BioAssay.
